ChEMBL document CHEMBL1154352, “Toll-like receptor 7 selective synthetic oligoribonucleotide agonists: synthesis and structure-activity relationship studies” (J Med Chem, 2009)
Activity calls are given as the source filed them. The rule behind the calls is not given here.

Columns and labels:
[1] = system: PBMC; test: Immunomodulatory activity in human PBMC assessed as induction of MIP1alpha at 50 ug/ml after 24 hrs; format: functional, cell-based
In short: (§1)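 Human PBMCs plated at 5 × 10^6 cells/mL; compounds dissolved in PBS added at various concentrations, 37 °C for 24 h. Supernatant cytokines/chemokines quantified with human Luminex multiplex kit.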

[2] = organism: Homo sapiens; test: Immunostimulatory activity in human pDC assessed as induction of IFNalpha at 100 ug/ml after 24 hrs; format: functional
In short: (§2)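 Human pDCs plated at 1 × 10^6 cells/mL; compounds in PBS added, 37 °C for 24 h; supernatant cytokines/chemokines by human Luminex multiplex kit.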

[3] = system: PBMC; test: Immunomodulatory activity in human PBMC assessed as induction of IL12 at 100 ug/ml after 24 hrs; format: functional, cell-based; in short: as §1
[4] = system: PBMC; test: Immunomodulatory activity in human PBMC assessed as induction of MIP1alpha after 24 hrs; format: functional, cell-based; in short: as §1
[5] = organism: Homo sapiens; test: Immunostimulatory activity in human mDC assessed as induction of IL12 at 100 ug/ml after 24 hrs; format: functional
In short: (§3)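 Human mDCs isolated from PBMCs by CD19+ B-cell depletion then BDCA1 positive selection; plated at 1 × 10^6 cells/mL, compounds in PBS, 37 °C for 24 h; supernatant cytokines by human Luminex multiplex. Representative of four independent experiments.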

[6] = organism: Homo sapiens; test: Ratio of human TLR7 activity to human TLR8 activity
In short: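 TLR7/TLR8 ratio computed from fold NF-κB (SEAP reporter) activation in HEK293 cells stably expressing human TLR7 versus TLR8, compounds at 50 μg/mL, 18 h exposure; representative of three independent experiments.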

[7] = molecular target: T1, Toll-like receptor 9 (Mus musculus) (UniProt Q9EQU3); test: Activation of mouse TLR9 expressed in HEK293 assessed as induction of NF-kappaB activity reporter gene assay; format: cell-based
T1 sequence (whole entry): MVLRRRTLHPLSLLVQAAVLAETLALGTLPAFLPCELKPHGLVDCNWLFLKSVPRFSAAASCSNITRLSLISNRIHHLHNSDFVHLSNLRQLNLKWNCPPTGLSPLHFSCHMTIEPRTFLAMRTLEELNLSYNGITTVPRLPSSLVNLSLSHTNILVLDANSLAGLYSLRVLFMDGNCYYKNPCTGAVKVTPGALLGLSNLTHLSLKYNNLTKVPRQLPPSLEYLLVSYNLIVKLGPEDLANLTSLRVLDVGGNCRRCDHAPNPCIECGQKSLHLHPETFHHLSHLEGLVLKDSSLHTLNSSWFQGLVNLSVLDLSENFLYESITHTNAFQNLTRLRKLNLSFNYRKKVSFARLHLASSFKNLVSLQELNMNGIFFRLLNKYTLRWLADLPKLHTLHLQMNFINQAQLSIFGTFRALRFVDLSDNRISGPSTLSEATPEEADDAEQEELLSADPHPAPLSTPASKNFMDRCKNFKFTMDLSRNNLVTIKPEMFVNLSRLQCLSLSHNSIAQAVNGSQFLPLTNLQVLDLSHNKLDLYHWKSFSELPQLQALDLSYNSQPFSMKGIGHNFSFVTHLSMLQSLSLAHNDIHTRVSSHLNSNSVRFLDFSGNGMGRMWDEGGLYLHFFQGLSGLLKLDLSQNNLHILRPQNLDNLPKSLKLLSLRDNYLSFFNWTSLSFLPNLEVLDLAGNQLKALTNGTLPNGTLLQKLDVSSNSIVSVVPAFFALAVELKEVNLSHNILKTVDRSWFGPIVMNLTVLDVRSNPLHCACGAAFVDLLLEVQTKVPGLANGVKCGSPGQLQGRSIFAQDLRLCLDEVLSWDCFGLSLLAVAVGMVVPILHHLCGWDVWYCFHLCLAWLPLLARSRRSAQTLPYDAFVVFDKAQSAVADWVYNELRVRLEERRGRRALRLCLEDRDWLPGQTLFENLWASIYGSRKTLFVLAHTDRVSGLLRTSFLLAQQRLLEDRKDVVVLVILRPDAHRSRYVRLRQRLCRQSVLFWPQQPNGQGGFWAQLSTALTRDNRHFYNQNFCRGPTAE

[8] = system: PBMC; test: Immunomodulatory activity in human PBMC assessed as induction of IL6 at 50 ug/ml after 24 hrs; format: functional, cell-based; in short: as §1
[9] = Metabolic stability in human serum assessed as full length product remaining after 10 mins by HPLC; format: ADME, cell-free; details: read-out: Stability
In short: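 About 0.5 A260 units compound in 1% human serum in PBS, 37 °C; aliquot taken at 10 min, analysed by anion-exchange HPLC for percent intact full-length product.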

[10] = organism: Homo sapiens; test: Immunostimulatory activity in human pDC assessed as induction of IL6 at 100 ug/ml after 24 hrs; format: functional; in short: as §2
[11] = system: PBMC; test: Immunomodulatory activity in human PBMC assessed as induction of IP10 at 50 ug/ml after 24 hrs; format: functional, cell-based; in short: as §1
[12] = organism: Homo sapiens; test: Immunostimulatory activity in human mDC assessed as induction of TNFalpha at 100 ug/ml after 24 hrs; format: functional; in short: as §3
[13] = system: PBMC; test: Immunomodulatory activity in human PBMC assessed as induction of IL12 at 50 ug/ml after 24 hrs; format: functional, cell-based; in short: as §1
[14] = organism: Homo sapiens; test: Immunostimulatory activity in human mDC assessed as induction of IFNalpha at 100 ug/ml after 24 hrs; format: functional; in short: as §3
[15] = organism: Homo sapiens; test: Immunostimulatory activity in human pDC assessed as induction of IP10 at 100 ug/ml after 24 hrs; format: functional; in short: as §2
[16] = system: PBMC; test: Immunomodulatory activity in human PBMC assessed as induction of MCP1 at 50 ug/ml after 24 hrs; format: functional, cell-based; in short: as §1
[17] = system: PBMC; test: Immunomodulatory activity in human PBMC assessed as induction of TNFalpha at 50 ug/ml after 24 hrs; format: functional, cell-based; in short: as §1
[18] = system: Splenocyte; test: Immunomodulatory activity in C57BL/6 mouse splenocytes bearing TLR7 receptor assessed as IL6 release at 100 ug/ml after 24 hrs by ELISA; format: functional, cell-based
In short: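 C57BL/6 splenocytes in RPMI 1640 with 10% FBS, penicillin/streptomycin, 2 mM L-glutamine, plated at 5 × 10^6 cells/mL; compounds in PBS added, 37 °C for 24 h. Supernatant IL-12 and IL-6 by ELISA; representative of three independent experiments.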

[19] = system: PBMC; test: Immunomodulatory activity in human PBMC assessed as induction of IL1-beta at 50 ug/ml after 24 hrs; format: functional, cell-based; in short: as §1
[20] = system: PBMC; test: Immunomodulatory activity in human PBMC assessed as induction of MIP1beta at 50 ug/ml after 24 hrs; format: functional, cell-based; in short: as §1
[21] = system: PBMC; test: Immunomodulatory activity in human PBMC assessed as induction of IFNalpha at 50 ug/ml after 24 hrs; format: functional, cell-based; in short: as §1
[22] = system: Mus musculus; test: Immunomodulatory activity in C57BL/6 mouse assessed as induction of IL12 release at 25 mg/kg, sc after 2 hrs by ELISA; format: functional, organism-based; parameters: dose 25 mg/kg
In short: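 Female C57BL/6 wild-type mice, 5–8 weeks old, n=3; compounds given subcutaneously at 10 or 25 mg/kg. Retro-orbital blood at 2 h; serum cytokines by mouse Luminex multiplex or IL-12 ELISA.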

[23] = organism: Homo sapiens; test: Immunostimulatory activity in human mDC assessed as induction of IL6 at 100 ug/ml after 24 hrs; format: functional; in short: as §3
[24] = organism: Homo sapiens; test: Immunostimulatory activity in human mDC assessed as induction of IP10 at 100 ug/ml after 24 hrs; format: functional; in short: as §3

SMILES: Nc1ccn([C@@H]2O[C@H](COP(=O)(S)O[C@H]3[C@@H](O)[C@H](n4cnc5c(N)ncnc54)O[C@@H]3COP(=O)(S)O[C@H]3[C@@H](O)[C@H](n4ccc5c(=O)[nH]c(N)nc54)O[C@@H]3COP(=O)(S)O[C@H]3[C@@H](O)[C@H](n4ccc(=O)[nH]c4=O)O[C@@H]3COP(=O)(S)O[C@H]3[C@@H](O)[C@H](n4ccc5c(=O)[nH]c(N)nc54)O[C@@H]3COP(=O)(S)O[C@H]3[C@@H](O)[C@H](n4cnc5c(N)ncnc54)O[C@@H]3COP(=O)(S)O[C@H]3[C@@H](O)[C@H](n4cnc5c(N)ncnc54)O[C@@H]3CO)[C@@H](OP(=O)(S)OC[C@H]3O[C@@H](n4ccc5c(=O)[nH]c(N)nc54)[C@H](O)[C@@H]3OP(=O)(S)OC[C@H]3O[C@@H](n4ccc(N)nc4=O)[C@H](O)[C@@H]3OP(=O)(S)OC[C@H]3O[C@@H](n4ccc(=O)[nH]c4=O)[C@H](O)[C@@H]3OP(=O)(S)OC[C@H]3O[C@@H](n4ccc(=O)[nH]c4=O)[C@H](O)[C@@H]3OP(=O)(S)OCC(O)COP(=O)(S)O[C@H]3[C@@H](O)[C@H](n4ccc(=O)[nH]c4=O)O[C@@H]3COP(=O)(S)O[C@H]3[C@@H](O)[C@H](n4ccc(=O)[nH]c4=O)O[C@@H]3COP(=O)(S)O[C@H]3[C@@H](O)[C@H](n4ccc(N)nc4=O)O[C@@H]3COP(=O)(S)O[C@H]3[C@@H](O)[C@H](n4ccc5c(=O)[nH]c(N)nc54)O[C@@H]3COP(=O)(S)O[C@H]3[C@@H](O)[C@H](n4ccc(N)nc4=O)O[C@@H]3COP(=O)(S)O[C@H]3[C@@H](O)[C@H](n4cnc5c(N)ncnc54)O[C@@H]3COP(=O)(S)O[C@H]3[C@@H](O)[C@H](n4ccc5c(=O)[nH]c(N)nc54)O[C@@H]3COP(=O)(S)O[C@H]3[C@@H](O)[C@H](n4ccc(=O)[nH]c4=O)O[C@@H]3COP(=O)(S)O[C@H]3[C@@H](O)[C@H](n4ccc5c(=O)[nH]c(N)nc54)O[C@@H]3COP(=O)(S)O[C@H]3[C@@H](O)[C@H](n4cnc5c(N)ncnc54)O[C@@H]3COP(=O)(S)O[C@H]3[C@@H](O)[C@H](n4cnc5c(N)ncnc54)O[C@@H]3CO)[C@H]2O)c(=O)n1 (some centres not stated)
- Activity [1]: 2540 pg/mL
- Activity [2]: Active
- Activity [3]: 352 pg/mL
- Activity [4]: Dose-dependent effect
- Activity [5]: Active
- Ratio [6]: 32.3
- Activity [7]: inactive
- Activity [8]: 1300 pg/mL
- remaining at 10 min [9]: 87%
- Activity [10]: Active
- Activity [11]: 629 pg/mL
- Activity [12]: Active
- Activity [13]: 316 pg/mL
- Activity [14]: Active
- Activity [15]: Active
- Activity [16]: 51500 pg/mL
- Activity [17]: 57 pg/mL
- Activity [18]: Active
- Activity [19]: 105 pg/mL
- Activity [20]: 6230 pg/mL
- Activity [21]: 209 pg/mL
- Activity [22]: Active
- Activity [23]: Active
- Activity [24]: Active

SMILES: Nc1ccn([C@@H]2O[C@H](COP(=O)(S)O[C@H]3[C@@H](O)[C@H](n4cnc5c(N)ncnc54)O[C@@H]3COP(=O)(S)O[C@H]3[C@@H](O)[C@H](n4ccc5c(=O)[nH]c(N)nc54)O[C@@H]3COP(=O)(S)O[C@H]3[C@@H](O)[C@H](n4ccc(=O)[nH]c4=O)O[C@@H]3COP(=O)(S)O[C@H]3[C@@H](O)[C@H](n4ccc5c(=O)[nH]c(N)nc54)O[C@@H]3COP(=O)(S)O[C@H]3[C@@H](O)[C@H](n4cnc5c(N)ncnc54)O[C@@H]3COP(=O)(S)O[C@H]3[C@@H](O)[C@H](n4cnc5c(N)ncnc54)O[C@@H]3CO)[C@@H](OP(=O)(S)OC[C@H]3O[C@@H](n4ccc5c(=O)[nH]c(N)nc54)[C@H](O)[C@@H]3OP(=O)(S)OC[C@H]3O[C@@H](n4cnc5c(N)ncnc54)[C@H](O)[C@@H]3OP(=O)(S)OC[C@H]3O[C@@H](n4ccc(=O)[nH]c4=O)[C@H](O)[C@@H]3OP(=O)(S)OC[C@H]3O[C@@H](n4ccc(=O)[nH]c4=O)[C@H](O)[C@@H]3OP(=O)(S)OCC(O)COP(=O)(S)O[C@H]3[C@@H](O)[C@H](n4ccc(=O)[nH]c4=O)O[C@@H]3COP(=O)(S)O[C@H]3[C@@H](O)[C@H](n4ccc(=O)[nH]c4=O)O[C@@H]3COP(=O)(S)O[C@H]3[C@@H](O)[C@H](n4cnc5c(N)ncnc54)O[C@@H]3COP(=O)(S)O[C@H]3[C@@H](O)[C@H](n4ccc5c(=O)[nH]c(N)nc54)O[C@@H]3COP(=O)(S)O[C@H]3[C@@H](O)[C@H](n4ccc(N)nc4=O)O[C@@H]3COP(=O)(S)O[C@H]3[C@@H](O)[C@H](n4cnc5c(N)ncnc54)O[C@@H]3COP(=O)(S)O[C@H]3[C@@H](O)[C@H](n4ccc5c(=O)[nH]c(N)nc54)O[C@@H]3COP(=O)(S)O[C@H]3[C@@H](O)[C@H](n4ccc(=O)[nH]c4=O)O[C@@H]3COP(=O)(S)O[C@H]3[C@@H](O)[C@H](n4ccc5c(=O)[nH]c(N)nc54)O[C@@H]3COP(=O)(S)O[C@H]3[C@@H](O)[C@H](n4cnc5c(N)ncnc54)O[C@@H]3COP(=O)(S)O[C@H]3[C@@H](O)[C@H](n4cnc5c(N)ncnc54)O[C@@H]3CO)[C@H]2O)c(=O)n1 (some centres not stated)
- Activity [1]: 3090 pg/mL
- Activity [2]: Active
- Activity [3]: 400 pg/mL
- Activity [5]: Active
- Ratio [6]: 21.9
- Activity [7]: inactive
- Activity [8]: 1900 pg/mL
- remaining at 10 min [9]: 90%
- Activity [10]: Active
- Activity [11]: 55 pg/mL
- Activity [12]: Active
- Activity [13]: 174 pg/mL
- Activity [14]: Active
- Activity [15]: Active
- Activity [16]: 46700 pg/mL
- Activity [17]: 18 pg/mL
- Activity [18]: Active
- Activity [19]: 123 pg/mL
- Activity [20]: 6680 pg/mL
- Activity [21]: 121 pg/mL
- Activity [22]: Active
- Activity [23]: Active
- Activity [24]: Active
